In paper PMC3000965 (The Journal of Biological Chemistry, 2010):
Values belong to the molecule of their own block, whether it stands above or below them.

Legend:
[1] = system: Purified Hela Hsp90; assay: Dissociation of [3H]17-AAG from purified Hsp90; assay type: binding, human
[2] = system: Hsp90 in SK-BR-3 cell lysate; assay: Association of [3H]17-AAG to Hsp90 in SK-BR-3 lysate; assay type: binding, human; settings: 4 °C, 10 μM 17-AAG
[3] = system: Purified Hela Hsp90; assay: Association of [3H]17-AAG to purified Hsp90; assay type: binding, human
[4] = system: Hsp90 in SK-BR-3 lysates; assay: Dissociation of [3H]17-AAG from Hsp90 in SK-BR-3 lysates; assay type: binding, human; settings: 4 °C
[5] = Plasma and tumor PK in H1650 tumor-bearing mice; assay type: in vivo
In short: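 Nude mice bearing H1650 xenografts received a single i.v. dose of test compound (100 mg/kg). Plasma and tumors were collected at time points from 1 to 48 h (n = 3). Tumors were homogenized in ice-cold, nitrogen-sparged 1:1 acetonitrile : 150 mM citrate/EDTA/ascorbate, pH 3, then filtered and diluted 1:1 in citrate buffer with 25 ng/ml deuterated internal standard. Parent compound and two active metabolites were quantified by LC-MS/MS.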

[6] = system: Hsp90; settings: cited from earlier work
[7] = system: RS4;11 cells; assay: Cell growth inhibition; assay type: cell-based; settings: Homo sapiens, RS4-11, 72 h, read-out: Cell growth inhibition (GI50)
In short: (§1)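 Cells grown in RPMI 1640 with 10% FBS at 37 °C, 5% CO2. Seeded at 10,000 cells/well, held 24 h, then exposed to increasing concentrations of test compound for 72 h. Viability read by CellTiter-Glo luminescence and normalized to DMSO vehicle control to give GI50.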

[8] = system: Akt; assay: Akt client protein degradation by immunoblot in H1650 cells; assay type: cell-based, human; settings: 10 μM (highest concentration tested), 6 h
In short: (§2)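 H1650 cells were exposed to increasing concentrations of test compound for 6 h. They were lysed in RIPA buffer with protease inhibitors, protein was measured by BCA, and samples were run on 4–12% Bis-Tris SDS-PAGE and transferred to PVDF. Blots were probed with client-specific antibodies and detected by ECL. Bands were normalized to actin, and the fraction degraded was computed by densitometry against untreated samples.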

[9] = system: Hsp90 in RS4;11 cells; assay: Hsp90 occupancy in RS4; assay type: cell-based, human; settings: read-out: Hsp90 occupancy (EC50); RS4;11, 6 h incubation
In short: (§3)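 Cells were grown to 95% confluency and treated with test compound (0.01–10 μM) for 6 h at 37 °C. They were washed in cold PBS and lysed by freeze/thaw in binding buffer (20 mM Hepes pH 7.3, KCl, MgCl, EDTA, TCEP). Unbound drug was removed on prechilled spin columns. […], with total Hsp90 quantified by immunoblot against recombinant α/β standards. Average of two experiments.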

[10] = system: HER2; assay: HER2 client protein degradation by immunoblot in H1650 cells; assay type: cell-based, human
In short: as §2

[11] = system: mEGFR; assay: mEGFR client protein degradation by immunoblot in H1650 cells; assay type: cell-based, human; settings: read-out: mEGFR degradation EC50, 6 h
In short: as §2

[12] = system: Hsp90 in SKOV-3 cells; assay: Hsp90 occupancy in SKOV-3 cells; assay type: cell-based, human; settings: read-out: Hsp90 occupancy (EC50); SKOV-3, 6 h incubation
In short: as §3

[13] = system: Hsp90 in H1650 cells; assay: Hsp90 occupancy in H1650 cells; assay type: cell-based, human; settings: read-out: Hsp90 occupancy (EC50); H1650, 6 h incubation
In short: as §3

[14] = system: SKOV-3 cells; assay: Cell growth inhibition; assay type: cell-based; settings: Homo sapiens, SK-OV-3, 72 h, read-out: Cell growth inhibition (GI50)
In short: as §1

[15] = system: H1650 cells; assay: Cell growth inhibition; assay type: cell-based; settings: Homo sapiens, NCI-H1650, 72 h, read-out: Cell growth inhibition (GI50)
In short: as §1

[16] = system: mEGFR; assay: mEGFR protein degradation in H1650 tumor xenografts; assay type: in vivo, mice; settings: 100 mg/kg single dose
In short: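 Nude mice bearing H1650 flank xenografts received a single i.v. dose of test compound (100 mg/kg). They were sacrificed at time points from 1 to 48 h post dose (n = 3; vehicle n = 2). Tumors were snap-frozen in liquid nitrogen, stored at −80 °C, and EGFR protein levels in tumor tissue were assessed by immunoblot. Data are averages ± S.D.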

[17] = system: H1975 cells; assay: Cell growth inhibition; assay type: cell-based; settings: Homo sapiens, NCI-H1975, 72 h, read-out: Cell growth inhibition (GI50)
In short: as §1

[18] = system: Hsp90 in H1650 tumor xenografts; assay: Hsp90 occupancy in H1650 tumor xenografts; assay type: in vivo, mice; settings: 100 mg/kg single dose
In short: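 Male athymic nude mice (6–8 weeks) carried flank xenografts from 1 × 10^7 H1650 cells. They received a single i.v. dose of test compound (100 mg/kg) and were sacrificed at time points from 1 to 48 h (n = 3; vehicle n = 2). Tumors were snap-frozen and powdered, and ~10 mg was homogenized in chilled binding buffer and clarified at 14,000 × g, 4 °C.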

[19] = system: cRaf; assay: cRaf client protein degradation by immunoblot in H1650 cells; assay type: cell-based, human; settings: 10 μM (highest concentration tested), 6 h
In short: as §2

[20] = system: Hsp90 in H1975 cells; assay: Hsp90 occupancy in H1975 cells; assay type: cell-based, human; settings: read-out: Hsp90 occupancy (EC50); H1975, 6 h incubation
In short: as §3

time at which drug binding reached equilibrium ([3]; 4 °C, 10 μM 17-AAG): ≤ 40 min
SMILES: C=CCNC1=C2C[C@@H](C)C[C@H](OC)[C@H](O)[C@@H](C)/C=C(\C)[C@H](OC(N)=O)[C@@H](OC)/C=C\C=C(/C)C(=O)NC(=CC1=O)C2=O [17-AAG, 17-allylamino-17-demethoxygeldanamycin]
dissociation t½ ([1]; 4 °C): 1680 min
dissociation half-life ([1]; 37 °C): 8 min
time at which drug binding reached equilibrium [2]: ≤ 130 min
association t½ ([2]; ∼100 nM Hsp90 in lysate): 19 min
rate of dissociation slower than rate of association ([3]; 10 μM 17-AAG at 4 °C): ~100 fold
association t½ ([3]; 4 °C, 10 μM 17-AAG, 100 nM Hsp90): 6 min
dissociation half-life [4]: 36 h

IPI-504 and its metabolites in plasma ([5]; 24 h post dose, plasma): barely detectable
IPI-504 and its metabolites in tumors ([5]; 36 h post dose, 100 mg/kg, tumor): high concentrations
tumor PK concentrations of IPI-504 ([5]; at 24 to 48 h, tumor): ~1 µM
GI50 [7]: 2 µM
EC50 [9]: 0.644 µM
EC50 ([10]; read-out: HER2 degradation EC50, 6 h): 0.011 µM
EC50 [11]: 0.213 µM
EC50 [12]: 0.044 µM
EC50 [13]: 0.03 µM
GI50 [14]: 0.052 µM
GI50 [15]: 0.037 µM
GI50 [17]: 0.051 µM
EC50 [20]: 0.074 µM
SMILES: C=CCNc1c(O)cc2c(O)c1C[C@@H](C)C[C@H](OC)[C@H](O)[C@@H](C)/C=C(\C)[C@H](OC(N)=O)[C@@H](OC)/C=C\C=C(/C)C(=O)N2 [IPI-504]
affinity for Hsp90 higher than 17-AAG [6]: 50 fold
Akt maximal degradation [8]: ≤ 54%
HER2 degraded ([10]; 30 nM IPI-504, 6 h): > 90%
time after which mEGFR protein degradation was observed [16]: 2 h
time of re-emergence of mEGFR protein expression [16]: 24 h
time by which Hsp90 occupancy declined to background levels [18]: ≤ 48 h
time up to which significant Hsp90 occupancy was observed [18]: up to 12 h
cRaf maximal degradation [19]: ≤ 42%
